Legend:
L1210 [1] = experiment: Antitumor activity against mouse L1210 cells allografted in mouse assessed as increase in life span at 100 umol/kg/day, po using 0.01 N HCl vehicle for 5 days 24 hrs after tumor inoculation; type: functional
In short: (§1)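 Mice were inoculated ip on day 0 with 1×10^6 L1210 cells each. Dosing started 24 h later, once daily for 5 days, in groups of eight. Survival was recorded to the nearest day. %ILS was calculated from median survival of treated vs control groups, with ≥25% counted as significant. For the plain-saline and HCl vehicles, compound was first wetted with a few drops of ethanol (<5% v/v).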

L1210 [2] = experiment: Antitumor activity against mouse L1210 cells allografted in mouse assessed as increase in life span at 200 umol/kg/day, po using 0.01 N HCl vehicle for 5 days 24 hrs after tumor inoculation; type: functional; in short: as §1
L1210 [3] = experiment: Antitumor activity against mouse L1210 cells allografted in mouse assessed as increase in life span at 400 umol/kg/day, po using 0.01 N HCl vehicle for 5 days 24 hrs after tumor inoculation; type: functional; in short: as §1
Rattus norvegicus [4] = experiment: Immunosuppression in experimental allergic encephalomyelitis rat model administered po for days 1 to 13 measured on day 17
Rattus norvegicus [5] = experiment: Immunosuppression activity in experimental allergic encephalomyelitis rat model administered po for days 1 to 13 measured on day 14
Rattus norvegicus [6] = experiment: Immunosuppression activity in rat assessed as reduction of adjuvant-induced acute inflammation administered po twice daily on days 0 to 14
Rattus norvegicus [7] = experiment: Immunosuppression activity in rat assessed as reduction of adjuvant-induced polyarthritis administered po twice daily on days 0 to 14 measured on day 21
Rattus norvegicus [8] = experiment: Immunosuppression activity in rat assessed as reduction of adjuvant-induced polyarthritis administered po twice daily for days 0 to 14 measured on day 15
L1210 [9] = experiment: Antitumor activity against mouse L1210 cells allografted in mouse assessed as increase in life span at 100 umol/kg/day, po using saline vehicle for 5 days 24 hrs after tumor inoculation; type: functional; in short: as §1
L1210 [10] = experiment: Antitumor activity against mouse L1210 cells allografted in mouse assessed as increase in life span at 200 umol/kg/day, po using saline vehicle for 5 days 24 hrs after tumor inoculation; type: functional; in short: as §1
L1210 [11] = experiment: Antitumor activity against mouse L1210 cells allografted in mouse assessed as increase in life span at 400 umol/kg/day, po using saline vehicle for 5 days 24 hrs after tumor inoculation; type: functional; in short: as §1
L1210 [12] = experiment: Antitumor activity against mouse L1210 cells allografted in mouse assessed as increase in life span at 100 umol/kg/day, po using 0.1 N HCl vehicle for 5 days 24 hrs after tumor inoculation; type: functional; in short: as §1
L1210 [13] = experiment: Antitumor activity against mouse L1210 cells allografted in mouse assessed as increase in life span at 200 umol/kg/day, po using 0.1 N HCl vehicle for 5 days 24 hrs after tumor inoculation; type: functional; in short: as §1
L1210 [14] = experiment: Antitumor activity against mouse L1210 cells allografted in mouse assessed as increase in life span at 400 umol/kg/day, po using 0.1 N HCl vehicle for 5 days 24 hrs after tumor inoculation; type: functional; in short: as §1
L1210 [15] = experiment: Antitumor activity against mouse L1210 cells allografted in mouse assessed as increase in life span at 100 umol/kg/day, po using 0.9% (W/V) aqueous NaCl vehicle for 5 days 24 hrs after tumor inoculation; type: functional; in short: as §1
L1210 [16] = experiment: Antitumor activity against mouse L1210 cells allografted in mouse assessed as increase in life span at 200 umol/kg/day, po using 0.9% (W/V) aqueous NaCl vehicle for 5 days 24 hrs after tumor inoculation; type: functional; in short: as §1
L1210 [17] = experiment: Antitumor activity against mouse L1210 cells allografted in mouse assessed as increase in life span at 400 umol/kg/day, po using 0.9% (W/V) aqueous NaCl vehicle for 5 days 24 hrs after tumor inoculation; type: functional; in short: as §1
L1210 [18] = experiment: Antitumor activity against mouse L1210 cells allografted in mouse assessed as increase in life span at 100 umol/kg/day, po using 0.9% (W/V) aqueous NaCl vehicle for 5 days 24 hrs after tumor inoculation in presence of THU 10 mg/kg/day on days 1 to 5; type: functional; in short: as §1
L1210 [19] = experiment: Antitumor activity against mouse L1210 cells allografted in mouse assessed as increase in life span at 200 umol/kg/day, po using 0.9% (W/V) aqueous NaCl vehicle for 5 days 24 hrs after tumor inoculation in presence of THU 10 mg/kg/day on days 1 to 5; type: functional; in short: as §1
L1210 [20] = experiment: Antitumor activity against mouse L1210 cells allografted in mouse assessed as increase in life span at 100 umol/kg/day, ip using 0.9% (W/V) aqueous NaCl vehicle for 5 days 24 hrs after tumor inoculation; type: functional; in short: as §1
L1210 [21] = experiment: Antitumor activity against mouse L1210 cells allografted in mouse assessed as increase in life span at 200 umol/kg/day, ip using 0.9% (W/V) aqueous NaCl vehicle for 5 days 24 hrs after tumor inoculation; type: functional; in short: as §1
L1210 [22] = experiment: Antitumor activity against mouse L1210 cells allografted in mouse assessed as increase in life span at 400 umol/kg/day, ip using 0.9% (W/V) aqueous NaCl vehicle for 5 days 24 hrs after tumor inoculation; type: functional; in short: as §1
L1210 [23] = experiment: Antitumor activity against mouse L1210 cells allografted in mouse assessed as increase in life span at 400 umol/kg/day, po using 0.9% (W/V) aqueous NaCl vehicle for 5 days 24 hrs after tumor inoculation in presence of THU 10 mg/kg/day on days 1 to 5

| SMILES | inhibition (INH) (Rattus norvegicus [4]) [%] | inhibition (INH) (Rattus norvegicus [5]) [%] | inhibition (INH) (Rattus norvegicus [6]) [%] | inhibition (INH) (Rattus norvegicus [7]) [%] | inhibition (INH) (Rattus norvegicus [8]) [%] | ILS at 100 µmol/kg (L1210 [15]) [%] | ILS at 200 µmol/kg (L1210 [16]) [%] | ILS at 400 µmol/kg (L1210 [17]) [%] | other results |
| --- | --- | --- | --- | --- | --- | --- | --- | --- | --- |
| CCCCCCCCCCCCCCCC(=O)OC[C@H]1O[C@@H](n2ccc(N)nc2=O)[C@@H](O)[C@@H]1O.Cl | 13.2 | 8.1 | 13 | 6 | 11 | – | – | – | ILS at 100 µmol/kg (L1210 [1]): 46%; ILS at 200 µmol/kg (L1210 [2]): 69%; ILS at 400 µmol/kg (L1210 [3]): 92% |
| Cl.Nc1ccn([C@@H]2O[C@H](COC(=O)c3ccccc3)[C@@H](O)[C@@H]2O)c(=O)n1 | 0 | 0 | 15 | 20 | 47 | – | – | – | ILS at 100 µmol/kg (L1210 [9]): 15%; ILS at 200 µmol/kg (L1210 [10]): 31%; ILS at 400 µmol/kg (L1210 [11]): 62% |
| Cl.Nc1ccn([C@@H]2O[C@H](COC(=O)C34CC5CC(CC(C5)C3)C4)[C@@H](O)[C@@H]2O)c(=O)n1 | 7.9 | 5.4 | 4 | 28 | 31 | – | – | – | ILS at 100 µmol/kg (L1210 [12]): 46%; ILS at 200 µmol/kg (L1210 [13]): 77%; ILS at 400 µmol/kg (L1210 [14]): 130% |
| CCCCCCCCCCCCCCCC(=O)OC[C@H]1O[C@@H](n2ccc(NC(=O)[C@H](CCCNC(=N)N)NC(=O)CNC(=O)OC(C)(C)C)nc2=O)[C@@H](O)[C@@H]1O.Cl | 10.5 | 35.1 | 6 | – | – | 30 | 44 | 110 | – |
| CC(C)(C)OC(=O)NCC(=O)N[C@@H](CCCNC(=N)N)C(=O)Nc1ccn([C@@H]2O[C@H](COC(=O)c3ccccc3)[C@@H](O)[C@@H]2O)c(=O)n1.Cl | 5.3 | 13.5 | 9 | 35 | 52 | 14 | 21 | 43 | – |
| CC(C)(C)OC(=O)NCC(=O)N[C@@H](CCCNC(=N)N)C(=O)Nc1ccn([C@@H]2O[C@H](COC(=O)C34CC5CC(CC(C5)C3)C4)[C@@H](O)[C@@H]2O)c(=O)n1.Cl | 10.5 | 5.4 | 1 | 18 | 50 | 21 | 43 | 93 | – |
| Cl.Nc1ccn([C@@H]2O[C@H](COC(=O)c3cccnc3)[C@@H](O)[C@@H]2O)c(=O)n1 | – | – | 4 | 0 | 0 | – | – | – | ILS at 100 µmol/kg (L1210 [1]): 31%; ILS at 200 µmol/kg (L1210 [2]): 46%; ILS at 400 µmol/kg (L1210 [3]): 69% |
| Cl.Nc1ccn([C@@H]2O[C@H](COC(=O)C3CC4CCN3CC4)[C@@H](O)[C@@H]2O)c(=O)n1 (stereo not given in full) | – | – | -2 | 0 | 5 | – | – | – | ILS at 100 µmol/kg (L1210 [9]): 8%; ILS at 200 µmol/kg (L1210 [10]): 0%; ILS at 400 µmol/kg (L1210 [11]): 15% |
| Nc1ccn([C@@H]2O[C@H](CO)[C@@H](O)[C@@H]2O)c(=O)n1 [CYTARABINE] | – | – | -4 | 7 | 20 | 15 | 38 | 62 | ILS (L1210 [18]): 62%; ILS (L1210 [19]): 92%; ILS at 100 µmol/kg (L1210 [20]): 69%; ILS at 200 µmol/kg (L1210 [21]): 100%; ILS at 400 µmol/kg (L1210 [22]): 131%; ILS (L1210 [23]): 138% |
